In brackets after ≈: the same amount, converted by molar mass.
Key:
Format in all cases: functional
Staphylococcus aureus [1] = assay: Antimicrobial activity against methicillin-susceptible Staphylococcus aureus assessed as resistant isolates after 24 hrs by broth microdilution method
Mammaliicoccus sciuri [2] = assay: Antimicrobial activity against methicillin-susceptible coagulase-negative Staphylococcus sciuri assessed as susceptible isolates after 24 hrs by broth microdilution method
Summary of the method: (§1)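 Clinical isolates from blood, body fluids, pus, sputum or genital secretions, identified conventionally or by Vitek, were tested alongside ATCC 29213 and ATCC 12228 controls. CLSI M7-A6 broth microdilution in Mueller-Hinton broth used twofold dilutions from a 10% DMSO solution and 5 × 10^5 CFU/ml inoculum. Drug-free and uninoculated wells served as controls; incubation was aerobic at 37°C for 24 h. MIC was the lowest concentration with no visible growth.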

[3] = test system: Staphylococcus epidermidis; assay: Antimicrobial activity against methicillin-susceptible coagulase-negative Staphylococcus epidermidis after 24 hrs by broth microdilution method
Summary of the method: (§2)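 Clinical isolates came from blood, body fluids, genital secretions, pus or sputum, identified conventionally or by Vitek. MICs were run by CLSI M7-A6 broth microdilution in Mueller-Hinton broth with 5 × 10^5 CFU/ml inoculum. Agents were twofold serially diluted, starting from 10% DMSO. Drug-free and uninoculated controls were included. Plates were incubated aerobically at 37°C for 24 h; MIC is the lowest concentration giving no visible growth.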

[4] = test system: Staphylococcus haemolyticus; assay: Antimicrobial activity against methicillin-susceptible coagulase-negative Staphylococcus haemolyticus after 24 hrs by broth microdilution method; summary of the method: as §2
Staphylococcus simulans [5] = assay: Antimicrobial activity against methicillin-susceptible coagulase-negative Staphylococcus simulans assessed as susceptible isolates after 24 hrs by broth microdilution method; summary of the method: as §1
[6] = test system: Staphylococcus haemolyticus; assay: Antimicrobial activity against methicillin-resistant coagulase-negative Staphylococcus haemolyticus after 24 hrs by broth microdilution method; summary of the method: as §2
[7] = test system: Staphylococcus haemolyticus; assay: Bactericidal activity against methicillin-resistant coagulase-negative Staphylococcus haemolyticus after 24 hrs by plate counting method
Staphylococcus simulans [8] = assay: Bactericidal activity against methicillin-resistant coagulase-negative Staphylococcus simulans after 24 hrs by plate counting method
Summary of the method: (§3)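 Clinical staphylococcal isolates from patient body fluids, blood, genital secretions, pus or sputum; species by conventional methods or Vitek. Twofold dilutions in Mueller-Hinton broth, inoculum 5 × 10^5 CFU/ml, 37°C aerobic 24 h (CLSI M7-A6 microdilution). About 100 μl from each well without visible growth spread on MHA; 37°C 24 h. MBC = lowest concentration giving no growth on agar.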

Staphylococcus aureus [9] = assay: Antimicrobial activity against methicillin-susceptible Staphylococcus aureus assessed as intermediate resistant isolates after 24 hrs by broth microdilution method
Mammaliicoccus sciuri [10] = assay: Antimicrobial activity against methicillin-susceptible coagulase-negative Staphylococcus sciuri after 24 hrs by broth microdilution method; summary of the method: as §2
Staphylococcus simulans [11] = assay: Antimicrobial activity against methicillin-susceptible coagulase-negative Staphylococcus simulans after 24 hrs by broth microdilution method; summary of the method: as §2
Staphylococcus aureus [12] = assay: Bactericidal activity against methicillin-susceptible Staphylococcus aureus after 24 hrs by plate counting method; summary of the method: as §3
[13] = test system: Staphylococcus epidermidis; assay: Bactericidal activity against methicillin-resistant coagulase-negative Staphylococcus epidermidis after 24 hrs by plate counting method
[14] = test system: Staphylococcus epidermidis; assay: Bactericidal activity against methicillin-susceptible coagulase-negative Staphylococcus epidermidis after 24 hrs by plate counting method; summary of the method: as §3
[15] = test system: Staphylococcus epidermidis; assay: Antimicrobial activity against methicillin-susceptible coagulase-negative Staphylococcus epidermidis assessed as susceptible isolates after 24 hrs by broth microdilution method
Staphylococcus hominis [16] = assay: Bactericidal activity against methicillin-susceptible coagulase-negative Staphylococcus hominis after 24 hrs by plate counting method; summary of the method: as §3
Staphylococcus hominis [17] = assay: Antimicrobial activity against methicillin-susceptible coagulase-negative Staphylococcus hominis assessed as intermediate resistant isolates after 24 hrs by broth microdilution method; details: pooled result: one value given for 5 cell lines, strains, targets or settings
Staphylococcus hominis [18] = assay: Antimicrobial activity against methicillin-susceptible coagulase-negative Staphylococcus hominis assessed as resistant isolates after 24 hrs by broth microdilution method
Staphylococcus hominis [19] = assay: Antimicrobial activity against methicillin-resistant coagulase-negative Staphylococcus hominis assessed as resistant isolates after 24 hrs by broth microdilution method
[20] = test system: Staphylococcus haemolyticus; assay: Antimicrobial activity against methicillin-resistant coagulase-negative Staphylococcus haemolyticus assessed as intermediate resistant isolates after 24 hrs by broth microdilution method
Staphylococcus aureus [21] = assay: Antimicrobial activity against methicillin-resistant Staphylococcus aureus assessed as resistant isolates after 24 hrs by broth microdilution method
[22] = test system: Staphylococcus epidermidis; assay: Antimicrobial activity against methicillin-resistant coagulase-negative Staphylococcus epidermidis assessed as intermediate resistant isolates after 24 hrs by broth microdilution method
Staphylococcus aureus [23] = assay: Bactericidal activity against methicillin-resistant Staphylococcus aureus after 24 hrs by plate counting method
[24] = test system: Staphylococcus epidermidis; assay: Antimicrobial activity against methicillin-resistant coagulase-negative Staphylococcus epidermidis assessed as resistant isolates after 24 hrs by broth microdilution method
[25] = test system: Staphylococcus haemolyticus; assay: Antimicrobial activity against methicillin-susceptible coagulase-negative Staphylococcus haemolyticus assessed as resistant isolates after 24 hrs by broth microdilution method
Staphylococcus simulans [26] = assay: Antimicrobial activity against methicillin-resistant coagulase-negative Staphylococcus simulans assessed as intermediate resistant isolates after 24 hrs by broth microdilution method
Mammaliicoccus sciuri [27] = assay: Antimicrobial activity against methicillin-susceptible coagulase-negative Staphylococcus sciuri assessed as resistant isolates after 24 hrs by broth microdilution method
Staphylococcus hominis [28] = assay: Antimicrobial activity against methicillin-susceptible coagulase-negative Staphylococcus hominis after 24 hrs by broth microdilution method; summary of the method: as §2
Mammaliicoccus sciuri [29] = assay: Antimicrobial activity against methicillin-resistant coagulase-negative Staphylococcus sciuri after 24 hrs by broth microdilution method; summary of the method: as §2
[30] = test system: Staphylococcus epidermidis; assay: Antimicrobial activity against methicillin-susceptible coagulase-negative Staphylococcus epidermidis assessed as resistant isolates after 24 hrs by broth microdilution method
[31] = test system: Staphylococcus haemolyticus; assay: Antimicrobial activity against methicillin-susceptible coagulase-negative Staphylococcus haemolyticus assessed as susceptible isolates after 24 hrs by broth microdilution method
Mammaliicoccus sciuri [32] = assay: Antimicrobial activity against methicillin-resistant coagulase-negative Staphylococcus sciuri assessed as resistant isolates after 24 hrs by broth microdilution method
Mammaliicoccus sciuri [33] = assay: Bactericidal activity against methicillin-susceptible coagulase-negative Staphylococcus sciuri after 24 hrs by plate counting method; summary of the method: as §3
[34] = test system: Staphylococcus epidermidis; assay: Antimicrobial activity against methicillin-resistant coagulase-negative Staphylococcus epidermidis assessed as susceptible isolates after 24 hrs by broth microdilution method
Staphylococcus hominis [35] = assay: Bactericidal activity against methicillin-resistant coagulase-negative Staphylococcus hominis after 24 hrs by plate counting method
[36] = Staphylococcus epidermidis, 24 h

CN[C@H](CC(C)C)C(=O)N[C@H]1C(=O)N[C@@H](CC(N)=O)C(=O)N[C@H]2C(=O)N[C@H]3C(=O)N[C@H](C(=O)N[C@H](C(=O)O)c4cc(O)cc(O)c4-c4cc3ccc4O)[C@H](O)c3ccc(c(Cl)c3)Oc3cc2cc(c3O[C@@H]2O[C@H](CO)[C@@H](O)[C@H](O)[C@H]2O[C@H]2C[C@](C)(N)[C@H](O)[C@H](C)O2)Oc2ccc(cc2Cl)[C@H]1O [VANCOMYCIN]
Activity (Staphylococcus aureus [1]): 0% | Activity (Mammaliicoccus sciuri [2]): 100% | MIC50 [3]: 0.25 µg/mL (≈ 0.173 µM) | MIC90 [3]: 1 µg/mL (≈ 0.69 µM) | MIC50 [4]: 0.25 µg/mL (≈ 0.173 µM) | MIC90 [4]: 1 µg/mL (≈ 0.69 µM) | Activity (Staphylococcus simulans [5]): 100% | MIC [6]: 0.125 µg/mL (≈ 0.0863 µM) | MIC50 [6]: 0.125 µg/mL (≈ 0.0863 µM) | MIC90 [6]: 2 µg/mL (≈ 1.38 µM) | MBC50 [7]: 2 µg/mL (≈ 1.38 µM) | MBC90 [7]: 4 µg/mL (≈ 2.76 µM) | MBC ([7]; Staphylococcus haemolyticus, 24 h): 0.5 µg/mL (≈ 0.345 µM) | MBC50 (Staphylococcus simulans [8]): 2 µg/mL (≈ 1.38 µM) | MBC90 (Staphylococcus simulans [8]): 4 µg/mL (≈ 2.76 µM) | MBC (Staphylococcus simulans [8]; Staphylococcus simulans, 24 h): 0.5 µg/mL (≈ 0.345 µM) | Activity (Staphylococcus aureus [9]): 0% | MIC50 (Mammaliicoccus sciuri [10]): 0.25 µg/mL (≈ 0.173 µM) | MIC90 (Mammaliicoccus sciuri [10]): 1 µg/mL (≈ 0.69 µM) | MIC50 (Staphylococcus simulans [11]): 0.25 µg/mL (≈ 0.173 µM) | MIC90 (Staphylococcus simulans [11]): 1 µg/mL (≈ 0.69 µM) | MBC50 (Staphylococcus aureus [12]): 1 µg/mL (≈ 0.69 µM) | MBC90 (Staphylococcus aureus [12]): 2 µg/mL (≈ 1.38 µM) | MBC (Staphylococcus aureus [12]; Staphylococcus aureus, 24 h): 0.25 µg/mL (≈ 0.173 µM) | MBC50 [13]: 2 µg/mL (≈ 1.38 µM) | MBC90 [13]: 4 µg/mL (≈ 2.76 µM) | MBC [13, 36]: 0.5 µg/mL (≈ 0.345 µM) | MBC50 [14]: 1 µg/mL (≈ 0.69 µM) | MBC90 [14]: 4 µg/mL (≈ 2.76 µM) | MBC [14, 36]: 0.125 µg/mL (≈ 0.0863 µM) | Activity [15]: 100% | MBC50 (Staphylococcus hominis [16]): 1 µg/mL (≈ 0.69 µM) | MBC90 (Staphylococcus hominis [16]): 4 µg/mL (≈ 2.76 µM) | MBC (Staphylococcus hominis [16]; Staphylococcus hominis, 24 h): 0.125 µg/mL (≈ 0.0863 µM) | Activity (Staphylococcus hominis [17]): 0% | Activity (Staphylococcus hominis [18]): 0% | Activity (Staphylococcus hominis [19]): 0% | Activity [20]: 0% | Activity (Staphylococcus aureus [21]): 0% | Activity [22]: 0% | MBC50 (Staphylococcus aureus [23]): 1 µg/mL (≈ 0.69 µM) | MBC90 (Staphylococcus aureus [23]): 2 µg/mL (≈ 1.38 µM) | MBC (Staphylococcus aureus [23]; Staphylococcus aureus, 24 h): 0.5 µg/mL (≈ 0.345 µM) | Activity [24]: 0% | Activity [25]: 0% | Activity (Staphylococcus simulans [26]): 0% | Activity (Mammaliicoccus sciuri [27]): 0% | MIC50 (Staphylococcus hominis [28]): 0.25 µg/mL (≈ 0.173 µM) | MIC90 (Staphylococcus hominis [28]): 1 µg/mL (≈ 0.69 µM) | MIC (Mammaliicoccus sciuri [29]): 0.125 µg/mL (≈ 0.0863 µM) | MIC50 (Mammaliicoccus sciuri [29]): 0.125 µg/mL (≈ 0.0863 µM) | MIC90 (Mammaliicoccus sciuri [29]): 2 µg/mL (≈ 1.38 µM) | Activity [30]: 0% | Activity [31]: 100% | Activity (Mammaliicoccus sciuri [32]): 0% | MBC50 (Mammaliicoccus sciuri [33]): 1 µg/mL (≈ 0.69 µM) | MBC90 (Mammaliicoccus sciuri [33]): 4 µg/mL (≈ 2.76 µM) | MBC (Mammaliicoccus sciuri [33]; Mammaliicoccus sciuri, 24 h): 0.125 µg/mL (≈ 0.0863 µM) | Activity [34]: 100% | MBC50 (Staphylococcus hominis [35]): 2 µg/mL (≈ 1.38 µM) | MBC90 (Staphylococcus hominis [35]): 4 µg/mL (≈ 2.76 µM) | MBC (Staphylococcus hominis [35]; Staphylococcus hominis, 24 h): 0.5 µg/mL (≈ 0.345 µM)

GENTAMICIN
Activity (Staphylococcus aureus [1]): 48% | Activity (Mammaliicoccus sciuri [2]): 73% | MIC50 [3]: 0.125 µg/mL | MIC90 [3]: 32 µg/mL | MIC50 [4]: 0.125 µg/mL | MIC90 [4]: 32 µg/mL | Activity (Staphylococcus simulans [5]): 73% | MIC50 [6]: 8 µg/mL | MIC90 [6]: 64 µg/mL | MBC [7]: 0.25 µg/mL | MBC50 [7]: 8 µg/mL | MBC90 [7]: 128 µg/mL | MBC (Staphylococcus simulans [8]): 0.25 µg/mL | MBC50 (Staphylococcus simulans [8]): 8 µg/mL | MBC90 (Staphylococcus simulans [8]): 128 µg/mL | Activity (Staphylococcus aureus [9]): 0% | MIC50 (Mammaliicoccus sciuri [10]): 0.125 µg/mL | MIC90 (Mammaliicoccus sciuri [10]): 32 µg/mL | MIC50 (Staphylococcus simulans [11]): 0.125 µg/mL | MIC90 (Staphylococcus simulans [11]): 32 µg/mL | MBC (Staphylococcus aureus [12]): 0.5 µg/mL | MBC50 (Staphylococcus aureus [12]): 8 µg/mL | MBC90 (Staphylococcus aureus [12]): 128 µg/mL | MBC [13]: 0.25 µg/mL | MBC50 [13]: 8 µg/mL | MBC90 [13]: 128 µg/mL | MBC [14]: 0.25 µg/mL | MBC50 [14]: 1 µg/mL | MBC90 [14]: 64 µg/mL | Activity [15]: 73% | MBC (Staphylococcus hominis [16]): 0.25 µg/mL | MBC50 (Staphylococcus hominis [16]): 1 µg/mL | MBC90 (Staphylococcus hominis [16]): 64 µg/mL | Activity (Staphylococcus hominis [17]): 0% | Activity (Staphylococcus hominis [18]): 27% | Activity (Staphylococcus hominis [19]): 48% | Activity [20]: 7% | Activity (Staphylococcus aureus [21]): 63% | Activity [22]: 7% | MBC (Staphylococcus aureus [23]): 2 µg/mL | MBC50 (Staphylococcus aureus [23]): 64 µg/mL | MBC90 (Staphylococcus aureus [23]): 128 µg/mL | Activity [24]: 48% | Activity [25]: 27% | Activity (Staphylococcus simulans [26]): 7% | Activity (Mammaliicoccus sciuri [27]): 27% | MIC50 (Staphylococcus hominis [28]): 0.125 µg/mL | MIC90 (Staphylococcus hominis [28]): 32 µg/mL | MIC50 (Mammaliicoccus sciuri [29]): 8 µg/mL | MIC90 (Mammaliicoccus sciuri [29]): 64 µg/mL | Activity [30]: 27% | Activity [31]: 73% | Activity (Mammaliicoccus sciuri [32]): 48% | MBC (Mammaliicoccus sciuri [33]): 0.25 µg/mL | MBC50 (Mammaliicoccus sciuri [33]): 1 µg/mL | MBC90 (Mammaliicoccus sciuri [33]): 64 µg/mL | Activity [34]: 45% | MBC (Staphylococcus hominis [35]): 0.25 µg/mL | MBC50 (Staphylococcus hominis [35]): 8 µg/mL | MBC90 (Staphylococcus hominis [35]): 128 µg/mL

— ChEMBL document CHEMBL1649231, “In vitro activities of panduratin A against clinical Staphylococcus strains” (2009)
